Measurements from different studies.
Target: Mitogen-activated protein kinase kinase kinase 20 (MAP3K20, Homo sapiens, UniProt Q9NYL2)

`O=C(NCC1CCOCC1)c1n[nH]cc1NC(=O)c1c(F)cccc1F` has a remaining binding of 100% (binding, competition with immobilised ligand; 1 µM).
`O=C(NCCCN1CCOCC1)c1ccc(Nc2nccc(-c3cc4ccccc4s3)n2)cc1` gave a remaining binding of 62% (binding, competition with immobilised ligand; 1 µM).
With `F[C@@H]1CCN(c2nccc(-c3cnn4ncccc34)n2)C1` the remaining binding was 76% (binding; 1 µM).
For `CS(=O)(=O)NCC[C@H](NC(=O)c1cncc2c1cnn2-c1ccc(F)cc1)c1ccnc(S(C)(=O)=O)c1`, the remaining binding was 88% (cell-free assay, competition with immobilised ligand; 1 µM).
For `COc1cnc(Nc2cccc(S(N)(=O)=O)c2)nc1N1CCN(c2ccccc2)CC1`, the remaining binding was 100% (binding, competition with immobilised ligand; 1 µM).
The remaining binding of `CC1CCCN1c1nccc(-c2cnn3ncccc23)n1` (stereo not shown) is reported as 100% (binding; 1 µM).
The remaining binding of `Nc1ncc2c(n1)-c1c([nH]c3ccc(C#CC4CC4)cc13)CCCC2` is reported as 93% (binding, competition with immobilised ligand; 1 µM).
For `Cc1cc(-n2nc(Cc3cc(F)cc(C(F)(F)F)c3)nc2C)ccc1C(N)=O`, the remaining binding was 99% (cell-free assay, competition with immobilised ligand; 1 µM).
For `CN(C)c1ncc(F)c(-c2cnn3ncccc23)n1`, the remaining binding was 96% (binding; 1 µM).
For `O=C(c1ccc(Nc2ncc(Cl)c(-c3ccc(Cl)s3)n2)cc1)N1CCC(N2CCCC2)CC1`, the remaining binding was 65% (binding, competition with immobilised ligand; 1 µM).
For `C[C@H]1CCN(c2nccc(-c3cnn4ncccc34)n2)C1`, the remaining binding was 97% (binding; 1 µM).
`O=C(c1ccc(Nc2nccc(-c3cc4ccccc4s3)n2)cc1)N1CCC(N2CCCC2)CC1` gave a remaining binding of 69% (binding, competition with immobilised ligand; 1 µM).
The remaining binding of `COc1ncc2cc3ccccc3nc2c1C#N` is reported as 80% (cell-free assay, competition with immobilised ligand; 5 µM).
The remaining binding of `C[C@@H](c1ccc(-n2cnc3c(N)ncnc32)cc1)N1CCc2nn(C)c(Cc3ccccc3)c2C1=O` is reported as 58% (binding, competition with immobilised ligand; 0.1 µM).
The remaining binding of `CCOC(=O)c1cc2cc(-c3cc(C(=O)NCc4ccc(C(=O)O)cc4)nn3C)ccc2[nH]1` is reported as 87% (cell-free assay, competition with immobilised ligand; 0.1 µM).
`N[C@@H]1CCN(c2nccc(-c3cnn4ncccc34)n2)C1` gave a remaining binding of 100% (binding; 1 µM).
For `Cc1c(NC(=O)c2cc(C(N)=O)nc3cc(F)ccc23)c(C(F)(F)F)nn1Cc1ccc(C#N)cc1`, the remaining binding was 100% (cell-free assay, competition with immobilised ligand; 1 µM).
The remaining binding of `c1cncc(-c2cccc(Nc3nccc(NC4CCCCC4)n3)c2)c1` is reported as 93% (binding, competition with immobilised ligand; 10 µM).
With `O=c1nc(-c2ccccn2)sc2ccccc12` the remaining binding was 87% (binding, competition with immobilised ligand; 1 µM).
For `C=CC(=O)N1CCC(C(=O)NCC(=O)N2CCN(c3nc(-c4cnc(N)nc4C(F)F)nc(N4CCOCC4)n3)CC2)CC1`, the remaining binding was 100% (binding, competition with immobilised ligand; 1 µM).
The remaining binding of `O=C(O)[C@@H]1[C@@H](Cn2nnc3ccccc3c2=O)CC[C@H]1C(=O)c1ccc(OCCC2CCOCC2)cc1` is reported as 91% (cell-free assay, competition with immobilised ligand; 1 µM).
`c1cnn2ncc(-c3ccnc(N4CCC45COC5)n3)c2c1` has a remaining binding of 100% (binding; 1 µM).
